Our source for the IC50 and solubility values is ChEMBL document CHEMBL4382247, “A novel series of napabucasin derivatives as orally active inhibitors of signal transducer and activator of transcription 3 (STAT3)” (Eur J Med Chem, 2019).

pIC50: −log10 of the molar value. Values after ≈ are worked out from the molar mass of the structure shown.

A word on the pIC50: it is −log10 of the IC50, conventionally taken in molar units. As a reminder, the solubility is how much of the substance goes into solution per volume.

In series [1] the test system is U-251. Briefly: Antiproliferative activity against human U251 cells after 72 hrs by MTT assay. The series is classed as functional, cell-based. The following applies: U-251, 72 h. In short, it runs like this: (§1)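 Cells seeded at 5 × 10^3 per well and cultured 24 h before compound addition at varied concentrations, then grown a further 72 h; 0.5% DMSO as solvent control. MTT (5mg/ml solution) added for 4 h, formazan dissolved in DMSO, absorbance read at 570nm. Each treatment in triplicate; Mean ± SD.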
On the technique in general: Tetrazolium assays rely on reduction of a dye to a coloured formazan, in cell work by metabolically active cells.

In series [2] the test system is HepG2. Briefly: Antiproliferative activity against human HepG2 cells after 72 hrs by MTT assay. The conditions noted are these: HepG2, 72 h. The series is classed as functional, cell-based. In a few lines: as §1
Series [3] relates to HT-29. Briefly: Antiproliferative activity against human HT-29 cells after 72 hrs by MTT assay. Format: functional, cell-based. The conditions noted are these: HT-29, 72 h. In a few lines:
as §1

Series [4] has as its system PC-3. Briefly: Antiproliferative activity against human PC3 cells after 72 hrs by MTT assay. The series is classed as functional, cell-based. The following applies: PC-3, 72 h. In short, it runs like this:
as §1

Series [5] deals with CT26. Briefly: Antiproliferative activity against mouse CT26 cells after 72 hrs by MTT assay. The following applies: CT26, 72 h. The series is classed as functional, cell-based. In a few lines: as §1
Series [6] is described as follows: Aqueous solubility of the compound in water at 2 mg after 24 hrs by HPLC analysis. Format: physicochemical. In short, it runs like this: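 Aqueous solubility measured by HPLC against calibration standards at 15–125 µg/mL. Values are the mean of at least three determinations ± SD.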

Regarding `CC1(C)CCC(NC(=O)c2cc3c(o2)C(=O)c2ccccc2C3=O)CC1`, the pIC50 in series [1] was 5.58; in series [2], 4.95; in series [3], below 5.00; in series [4], below 5.00.

In the case of `O=C(NCCc1ccc(Cl)cc1)c1cc2c(o1)C(=O)c1ccccc1C2=O`, the pIC50 is 5.47 in series [1], below 5.00 in series [2], below 5.00 in series [3] and below 5.00 in series [4].

For the molecule `O=C1c2ccccc2C(=O)c2oc(C(=O)N3CCCC3)cc21`, the pIC50 in series [1] is 5.66; in series [2], below 5.00; in series [3] it was 5.97; in series [5] it was 6.24; in series [4] it was 5.02.

For the molecule `CC(=O)c1cc2c(o1)C(=O)c1ccccc1C2=O` [NAPABUCASIN], the pIC50 in series [1] was 5.59; in series [2], 5.18; in series [3], 5.80; in series [5], 5.60; in series [4] it was 5.28. The solubility at 24 h in series [6] was below 62.5 µM.

As for `O=C(NCCN1CCCC1)c1cc2c(o1)C(=O)c1ccccc1C2=O`, the negative-log IC50 (pIC50) in series [1] was 6.05; in series [2], 5.76; in series [3], 6.52; in series [5], 6.70; in series [4], 5.35.

Consider `O=C(/C=C/c1ccccc1)c1cc2c(o1)C(=O)c1ccccc1C2=O`, for which the negative logarithm of the IC50 (pIC50) in series [1], in series [2], in series [3], in series [5] and in series [4] was below 5.00 throughout.

Regarding `CCN1CCN(C(=O)c2cc3c(o2)C(=O)c2ccccc2C3=O)CC1`, the pIC50 in series [1] was 6.06; in series [2], below 5.00; in series [3], 6.68; in series [5], 6.23; in series [4], 5.69. Besides, the concentration in solution in series [6] (solubility at 24 h) came to 241 µM (≈ 81.5 µg/mL).

On to `O=C(NCCc1ccccc1)c1cc2c(o1)C(=O)c1ccccc1C2=O`, for which the negative logarithm of the IC50 (pIC50) in series [1], in series [2], in series [3] and in series [4] was below 5.00 in each case.

Turning to `O=C1c2ccccc2C(=O)c2oc(C(=O)N3CCC(c4ccc(F)cc4)CC3)cc21`, the pIC50 in series [1], in series [2], in series [3] and in series [4] was below 5.00 each time.

Consider `O=C1CCN(C(=O)c2cc3c(o2)C(=O)c2ccccc2C3=O)CC1`, for which the pIC50 was 6.24 in series [1]; 5.60 in series [2]; 5.95 in series [3]; 6.21 in series [5]; below 5.00 in series [4]. The concentration in solution in series [6] (solubility at 24 h) was 118 µM (≈ 38.1 µg/mL).

As for `O=C(/C=C/c1ccc(-c2ccccc2)cc1)c1cc2c(o1)C(=O)c1ccccc1C2=O`, the pIC50 in series [1], in series [2], in series [3], in series [5] and in series [4] was below 5.00 in each case.

As to `COc1ccc(C2CCN(C(=O)c3cc4c(o3)C(=O)c3ccccc3C4=O)CC2)cc1`, the negative logarithm of the IC50 (pIC50) is below 5.00 in series [1], below 5.00 in series [2], below 5.00 in series [3] and 5.02 in series [4].

Turning to `O=C(NCCN1CCOCC1)c1cc2c(o1)C(=O)c1ccccc1C2=O`, the negative logarithm of the IC50 (pIC50) in series [1] was 5.79; in series [2], below 5.00; in series [3], 6.43; in series [5], 7.30; in series [4], 5.14. This molecule gave a solubility at 24 h in series [6] below 70.6 µM.

As to `O=C1c2ccccc2C(=O)c2oc(C(=O)N3CCSCC3)cc21`, the pIC50 in series [1] is 5.51; in series [2], 5.02; in series [3], 5.78; in series [5] it was 5.87; in series [4], 5.23. In series [6], this molecule registered a solubility at 24 h below 76.5 µM.

As for `O=C(/C=C/c1cccs1)c1cc2c(o1)C(=O)c1ccccc1C2=O`, the negative-log IC50 (pIC50) is 5.66 in series [1]; below 5.00 in series [2]; 5.82 in series [3]; below 5.00 in series [5]; below 5.00 in series [4].

In the case of `COC(=O)CC1CCN(C(=O)c2cc3c(o2)C(=O)c2ccccc2C3=O)CC1`, the pIC50 in series [1] is 5.23; in series [2] it was 5.02; in series [3], below 5.00; in series [4], below 5.00.

Turning to `O=C1c2ccccc2C(=O)c2oc(C(=O)N3CCCCC3)cc21`, the negative-log IC50 (pIC50) in series [1] was 5.67; in series [2], below 5.00; in series [3], 5.80; in series [5], 6.02; in series [4] it was below 5.00.

Consider `O=C1c2ccccc2C(=O)c2oc(C(=O)N3CCN(c4cccc(C(F)(F)F)c4)CC3)cc21`, for which the negative logarithm of the IC50 (pIC50) in series [1], in series [2], in series [3] and in series [4] was below 5.00 each time.

Turning to `O=C(NC1CCCCC1)c1cc2c(o1)C(=O)c1ccccc1C2=O`, the negative logarithm of the IC50 (pIC50) in series [1] was 5.52; in series [2], below 5.00; in series [3], below 5.00; in series [4] it was below 5.00.

Consider `O=C(NC12CC3CC(CC(C3)C1)C2)c1cc2c(o1)C(=O)c1ccccc1C2=O`, for which the pIC50 in series [1], in series [2], in series [3] and in series [4] was below 5.00 in each case.

As for `COc1ccc(CCNC(=O)c2cc3c(o2)C(=O)c2ccccc2C3=O)cc1`, the negative logarithm of the IC50 (pIC50) in series [1] is 5.20; in series [2] it was below 5.00; in series [3], below 5.00; in series [4], below 5.00.

For `Cn1cccc1/C=C/C(=O)c1cc2c(o1)C(=O)c1ccccc1C2=O`, the negative-log IC50 (pIC50) in series [1] was 5.82; in series [2] it was below 5.00; in series [3], 6.06; in series [5], 5.61; in series [4] it was below 5.00.

On to `CN1CCN(C(=O)c2cc3c(o2)C(=O)c2ccccc2C3=O)CC1`, for which the negative-log IC50 (pIC50) in series [1] is 5.86; in series [2], 5.28; in series [3] it was 6.41; in series [5], 6.59; in series [4] it was 5.34. In series [6], this molecule displayed a solubility at 24 h of 337 µM (≈ 109 µg/mL).

`O=C1c2ccccc2C(=O)c2oc(C(=O)N3CCC(c4cccc(Cl)c4)CC3)cc21`: the negative logarithm of the IC50 (pIC50) in series [1], in series [2], in series [3] and in series [4] was below 5.00 each time.

As for `O=C1c2ccccc2C(=O)c2oc(C(=O)N3CCOCC3)cc21`, the pIC50 is 5.66 in series [1]; 5.14 in series [2]; 6.07 in series [3]; 6.24 in series [5]; 5.16 in series [4]. In addition, the solubility at 24 h in series [6] is 162 µM (≈ 50.5 µg/mL).
